Measured values: ChEMBL document CHEMBL2177078, “New positron emission tomography (PET) radioligand for imaging σ-1 receptors in living subjects” (J Med Chem, 2012)
Active and inactive are the calls of the source. The rule behind the calls is not given here.

Key:
Brain [1] = experiment: Biodistribution in mouse brain at 200 uCi administered 10 mins post BD1047 treatment measured after 60 mins by autoradiography; assay type: ADME, organism-based; settings: in vivo, 1 h
Outline: (§1)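 Mice injected iv with 200-250 μCi tracer; brains taken 60 min later after saline perfusion, snap frozen and cut as 12 μm sagittal sections. Sections air-dried 10 min, exposed to 18F-sensitive phosphor screens 12 h at 4 °C, then imaged; anatomy confirmed by Nissl staining. Blocking arm given BD1047 (1 mg/kg) 10 min before tracer.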

Brain [2] = experiment: Biodistribution in mouse brain assessed as reduction in compound uptake at 95-125 uCi, iv administered 10 mins post haloperidol treatment measured after 60 mins by PET imaging; assay type: ADME, organism-based; settings: in vivo, 1 h
Outline: (§2)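 Normal Balb C mice (20-30 g) under isoflurane (3% induction, 1-3% maintenance). […] Dynamic list-mode microPET acquisition started just before injection and ran 60 min; images reconstructed by 2D OSEM, whole-brain time-activity curves.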

Brain [3] = experiment: Drug uptake in Balb C mouse brain at 630-690 uCi, iv after 30 mins by HPLC analysis; assay type: ADME, organism-based; settings: in vivo, 0.5 h
Outline: (§3)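 Balb C mice (n=2 per time point) received 630-690 μCi tracer iv; brain and liver collected at 30 and 60 min. Tissue homogenized in 500 μL ice-cold acetonitrile, centrifuged 9,400 g for 4 min. Supernatants run on reversed-phase radio-HPLC; percent intact parent = parent peak area/total peak area × 100, decay corrected to dosing. Extraction efficiency checked by gamma counting.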

Hippocampus = experiment: Biodistribution in mouse hippocampus at 200 uCi after 60 mins by autoradiography; assay type: ADME, organism-based; settings: in vivo, 1 h; outline: as §1
Cerebellum = experiment: Biodistribution in mouse cerebellum at 200 uCi after 60 mins by autoradiography; assay type: ADME, organism-based; settings: in vivo, 1 h; outline: as §1
Liver [4] = experiment: Drug uptake in Balb C mouse liver at 630-690 uCi, iv after 60 mins by HPLC analysis; assay type: ADME, organism-based; settings: in vivo, 1 h; outline: as §3
Brain [5] = experiment: Drug uptake in Balb C mouse brain at 630-690 uCi, iv after 60 mins by HPLC analysis; assay type: ADME, organism-based; settings: in vivo, 1 h; outline: as §3
Brain [6] = experiment: Biodistribution in mouse brain assessed as reduction in compound uptake at 95-125 uCi, iv administered 10 mins post BD1047 treatment measured after 60 mins by PET imaging; assay type: ADME, organism-based; settings: in vivo, 1 h; outline: as §2
Cortex = experiment: Biodistribution in mouse cortex at 200 uCi after 60 mins by autoradiography; assay type: ADME, organism-based; settings: in vivo, 1 h; outline: as §1
Brain [7] = experiment: Biodistribution in mouse brain assessed as reduction in compound uptake at 95-125 uCi, iv administered 10 mins post FTC-146 treatment measured after 60 mins by PET imaging; assay type: ADME, organism-based; settings: in vivo, 1 h
Outline: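 Normal Balb C mice (20-30 g) under isoflurane (3% induction, 1-3% maintenance). […] Dynamic microPET list-mode acquisition for 60 min, OSEM reconstruction. Whole-brain uptake from time-activity curves, reduction read at 60 min.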

CHO [8] = experiment: Cellular uptake in CHO cells after 30 to 120 mins by gamma counting; assay type: ADME, cell-based, Cricetulus griseus; settings: chinese hamster
Outline: (§4)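 CHO cells grown in Ham's F-12, seeded 2 × 10^5 per well, transfected 24 h later with 0.8 μg empty pcDNA (control) or 0.8 μg S1R (OPRS1) DNA; medium refreshed at 12 h. At 24 h post-transfection, exposed to [18F] tracer (2 μCi/well) for 30 and 120 min, triplicate wells. Washed twice with cold PBS, lysed in 1 N NaOH, gamma counted; normalized to Bradford protein.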

Mus musculus [9] = organism: Mus musculus; experiment: Biodistribution in mouse corpus callosum at 200 uCi after 60 mins by autoradiography; assay type: ADME, organism-based; settings: in vivo, 1 h; outline: as §1
Mus musculus [10] = organism: Mus musculus; experiment: Biodistribution in mouse brain facial nucleus at 200 uCi after 60 mins by autoradiography; assay type: ADME, organism-based; settings: in vivo, 1 h; outline: as §1
Mus musculus [11] = organism: Mus musculus; experiment: Biodistribution in mouse midbrain at 200 uCi after 60 mins by autoradiography; assay type: ADME, organism-based; settings: in vivo, 1 h; outline: as §1
Liver [12] = experiment: Drug uptake in Balb C mouse liver at 630-690 uCi, iv after 30 mins by HPLC analysis; assay type: ADME, organism-based; settings: in vivo, 0.5 h; outline: as §3
Brain [13] = experiment: Biodistribution in mouse brain at 95-125 uCi, iv by PET imaging; assay type: ADME, organism-based; settings: in vivo; outline: as §2
[14] = Binding affinity to acetylcholine esterase at 100 nM
[15] = Binding affinity to alpha-2 adrenergic receptor at 100 nM
[16] = biological target: Sodium-dependent noradrenaline transporter (Homo sapiens) (UniProt P23975); experiment: Binding affinity to norepinephrine transporter at 100 nM
Chain of Sodium-dependent noradrenaline transporter (Homo sapiens) (P23975 whole entry): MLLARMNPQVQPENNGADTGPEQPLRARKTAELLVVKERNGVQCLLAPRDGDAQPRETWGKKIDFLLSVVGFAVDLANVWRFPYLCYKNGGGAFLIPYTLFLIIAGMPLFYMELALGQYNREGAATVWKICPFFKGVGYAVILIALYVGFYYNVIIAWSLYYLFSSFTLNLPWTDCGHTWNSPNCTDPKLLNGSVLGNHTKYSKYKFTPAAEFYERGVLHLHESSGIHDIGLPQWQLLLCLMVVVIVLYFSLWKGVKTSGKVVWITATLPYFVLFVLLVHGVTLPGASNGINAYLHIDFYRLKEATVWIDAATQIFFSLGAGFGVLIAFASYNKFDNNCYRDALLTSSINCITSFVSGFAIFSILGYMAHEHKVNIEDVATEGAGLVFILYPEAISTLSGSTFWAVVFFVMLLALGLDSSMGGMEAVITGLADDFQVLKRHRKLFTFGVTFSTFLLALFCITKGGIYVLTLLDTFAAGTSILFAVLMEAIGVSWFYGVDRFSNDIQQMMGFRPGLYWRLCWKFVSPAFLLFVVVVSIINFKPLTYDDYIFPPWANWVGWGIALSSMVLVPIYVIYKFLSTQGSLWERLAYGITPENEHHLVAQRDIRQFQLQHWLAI

[17] = Displacement of [3H]di-o-tolylguanidine from Sigma2 receptor in rat liver homogenate; assay type: tissue-based
Outline: (§5)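 Competition binding of unlabeled ligand in rat brain or rat liver homogenates. S2R binding run in the presence of 300 nM 1 to mask S1R sites. Liver assays run on a 96-well platform.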

[18] = Binding affinity to calcium channel L type at 100 nM
[19] = biological target: Histamine H2 receptor (Homo sapiens) (UniProt P25021); experiment: Binding affinity to histamine H2 receptor at 100 nM
Chain of Histamine H2 receptor (Homo sapiens) (P25021 whole entry): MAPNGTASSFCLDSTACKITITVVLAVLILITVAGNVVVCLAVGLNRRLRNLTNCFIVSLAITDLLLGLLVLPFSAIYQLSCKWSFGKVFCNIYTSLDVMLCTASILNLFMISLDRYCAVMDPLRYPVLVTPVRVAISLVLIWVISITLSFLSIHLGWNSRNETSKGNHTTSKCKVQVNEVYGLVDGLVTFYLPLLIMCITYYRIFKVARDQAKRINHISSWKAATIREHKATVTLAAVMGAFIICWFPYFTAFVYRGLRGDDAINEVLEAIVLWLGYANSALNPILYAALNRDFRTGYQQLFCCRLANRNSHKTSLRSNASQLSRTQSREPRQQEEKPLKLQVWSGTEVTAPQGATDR

[20] = biological target: T1, Muscarinic acetylcholine receptor M2 (Homo sapiens) (UniProt P08172); experiment: Binding affinity to muscarinic M2 receptor at 100 nM
T1 sequence (whole entry): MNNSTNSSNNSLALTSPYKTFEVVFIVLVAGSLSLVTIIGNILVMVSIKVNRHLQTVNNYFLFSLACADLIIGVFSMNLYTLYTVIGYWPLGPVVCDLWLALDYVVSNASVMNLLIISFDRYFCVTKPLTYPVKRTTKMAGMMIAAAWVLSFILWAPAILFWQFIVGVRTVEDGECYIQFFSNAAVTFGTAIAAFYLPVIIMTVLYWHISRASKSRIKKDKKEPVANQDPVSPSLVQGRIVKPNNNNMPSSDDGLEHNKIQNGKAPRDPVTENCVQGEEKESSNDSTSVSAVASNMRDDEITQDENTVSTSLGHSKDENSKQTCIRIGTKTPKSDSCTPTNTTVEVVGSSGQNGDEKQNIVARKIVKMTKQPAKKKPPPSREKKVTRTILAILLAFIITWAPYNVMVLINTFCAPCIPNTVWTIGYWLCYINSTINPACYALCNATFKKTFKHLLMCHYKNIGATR

[21] = Binding affinity to peripheral muscarinic receptor at 100 nM
[22] = biological target: T2, Sigma non-opioid intracellular receptor 1 (Rattus norvegicus, UniProt Q9R0C9); experiment: Displacement of [3H](+)-pentazocine from Sigma1 receptor in rat liver homogenate; assay type: tissue-based
T2 sequence (Q9R0C9 whole entry): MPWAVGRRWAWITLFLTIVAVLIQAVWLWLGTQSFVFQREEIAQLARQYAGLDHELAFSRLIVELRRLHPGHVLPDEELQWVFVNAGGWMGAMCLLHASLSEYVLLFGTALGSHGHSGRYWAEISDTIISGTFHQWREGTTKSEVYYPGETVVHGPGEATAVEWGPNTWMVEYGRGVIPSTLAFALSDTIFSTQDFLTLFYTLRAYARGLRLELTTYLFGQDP

[23] = biological target: Sigma non-opioid intracellular receptor 1 (Homo sapiens) (UniProt Q99720); experiment: Binding affinity to Sigma1 receptor overexpressed in CHO cells after 30 to 120 mins by gamma counting; assay type: cell-based; settings: tested as the 18F-labelled form; outline: as §4
Chain of Sigma non-opioid intracellular receptor 1 (Homo sapiens) (Q99720 whole entry): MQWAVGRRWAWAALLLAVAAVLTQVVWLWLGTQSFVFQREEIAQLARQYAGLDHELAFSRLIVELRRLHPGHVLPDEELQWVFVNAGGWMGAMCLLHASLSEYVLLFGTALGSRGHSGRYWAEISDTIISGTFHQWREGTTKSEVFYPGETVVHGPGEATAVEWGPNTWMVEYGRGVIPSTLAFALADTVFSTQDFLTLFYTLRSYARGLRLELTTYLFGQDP

[24] = biological target: Sigma non-opioid intracellular receptor 1 (Homo sapiens) (UniProt Q99720); experiment: Binding affinity to Sigma1 receptor overexpressed in CHO cells after 120 mins by gamma counting relative to control; assay type: cell-based; settings: tested as the 18F-labelled form
Outline: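 CHO cells grown in Ham's F-12, 2 × 10^5 per well, transfected 24 h later with 0.8 μg empty pcDNA (control) or S1R (OPRS1) cDNA; medium refreshed at 12 h. At 24 h post-transfection, 2 μCi [18F] tracer per well; triplicates; 30 and 120 min uptake, two cold PBS washes, 1 N NaOH lysis, γ counting, normalized to Bradford protein.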

[25] = Binding affinity to sodium channel site 2 at 100 nM
[26] = Binding affinity to alpha bungarotoxin insensitive neuronal nicotinic receptor at 100 nM
[27] = Displacement of [3H]di-o-tolylguanidine from Sigma2 receptor in rat brain homogenate; assay type: tissue-based; outline: as §5
[28] = biological target: T2, Sigma non-opioid intracellular receptor 1; experiment: Displacement of [3H](+)-pentazocine from Sigma1 receptor in rat brain homogenate; assay type: tissue-based
CHO [29] = experiment: Cellular uptake in CHO cells after 30 to 120 mins by liquid scintillation counting; assay type: ADME, cell-based, Cricetulus griseus; settings: chinese hamster
Outline: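 Uptake in CHO cells in Ham's F-12, empty-pcDNA or S1R-transfected (0.8 μg DNA, 2 × 10^5 cells/well). [18F]13 at 2 μCi per well or [3H]1, 30 and 120 min, triplicate. Cells washed with cold PBS and lysed in 1 N NaOH. Counted by gamma counter (18F) or liquid scintillation (3H), normalized to Bradford protein.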

O=c1sc2cc(CCC[18F])ccc2n1CCN1CCCCCC1
Drug uptake (Brain [1]): Not Active
Drug uptake (Brain [2]): 80%
Drug uptake (Brain [3]): 100%
Drug uptake (Hippocampus): Active
Drug uptake (Cerebellum): Active
Drug uptake (Liver [4]): 27%
Drug uptake (Brain [5]): 100%
Drug uptake (Brain [6]): 81%
Drug uptake (Cortex): Active
Drug uptake (Brain [7]): 82%
Drug uptake (CHO [8]): Active
Drug uptake (Mus musculus [9]): Not Active
Drug uptake (Mus musculus [10]): Active
Drug uptake (Mus musculus [11]): Active
Drug uptake (Liver [12]): 34%
Drug uptake (Brain [13]): Active

O=c1sc2cc(CCCF)ccc2n1CCN1CCCCCC1
Activity [14]: < 50%
Activity [15]: < 50%
Activity [16]: < 50%
Ki [17]: 0.467 µM
Activity [18]: < 50%
Activity [19]: < 50%
Activity [20]: < 50%
Activity [21]: < 50%
Ki [22]: 0.00096 µM
Activity [23]: Active
fold change (FC) [24]: 4
Activity [25]: < 50%
Activity [26]: < 50%

CCCc1ccc2c(c1)sc(=O)n2CCN1CCCCCC1
Ki [27]: 0.627 µM
Ki [17]: 0.247 µM
Ki [28]: 0.0017 µM

[3H]c1cc2c(c([3H])c1O)[C@@]1(C)CCN(CC=C(C)C)[C@@H](C2)[C@H]1C
Drug uptake (CHO [29]): Active
